How the values were obtained:
Staphylococcus aureus [1] = assay: Growth inhibition of Staphylococcus aureus Mu50 after 20 hrs by broth microdilution method; type: organism-based; conditions: in vitro
Summary of the method: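 S. aureus Mu50 grown in Mueller–Hinton broth at 37 °C, aerobic; MICs determined in triplicate in flat-bottom 96-well microtiter plates following an earlier published method.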

Staphylococcus aureus [2] = assay: Potentiation of vancomycin-mediated reduction in CFU per biofilm of Staphylococcus aureus Mu50 preincubated with compound at 100 uM for 20 hrs followed by vancomycin addition measured after 24 hrs (reference value: 30 +/- 14%); type: functional; set-up: scale not given: the % may be the effect or the level left
Summary of the method: (§1)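 Inoculum: overnight MH culture resuspended in 2× MH at OD590 0.2. Analogue present during 4 h adhesion at 37 °C, then after a saline wash for 20 h more at 37 °C. Biofilms then rinsed and exposed to vancomycin (20 μg/ml) alone in saline for 24 h at 37 °C. Line 5 uses analogue at 100 μM; line 4 uses lower concentrations, with EC50 as the level doubling vancomycin killing. CFU/biofilm counted by plating after vortex/sonication, as % reduction vs untreated control. n ≥ 9.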

Staphylococcus aureus [3] = assay: Potentiation of vancomycin-mediated reduction in CFU per biofilm of Staphylococcus aureus Mu50 at 100 uM after 24 hrs (reference value: 30 +/- 14%); type: functional; set-up: scale not given: the % may be the effect or the level left
Staphylococcus aureus [4] = assay: Potentiation of vancomycin-mediated reduction in CFU per biofilm of Staphylococcus aureus Mu50 preincubated for 20 hrs followed by vancomycin addition measured after 24 hrs; type: functional, organism-based; summary of the method: as §1
Staphylococcus aureus [5] = assay: Potentiation of vancomycin-mediated reduction in CFU per biofilm of Staphylococcus aureus Mu50 after 24 hrs; type: functional, organism-based; conditions: Mu50, 24 h

EC50 (Staphylococcus aureus [4])	EC50 (Staphylococcus aureus [5])	SMILES	MIC (Staphylococcus aureus [1])	Activity (Staphylococcus aureus [2])	Activity (Staphylococcus aureus [3])
–	–	O=C(NC[C@H]1OC[C@@](O)(CNC(=O)c2ccccc2)[C@@H]1O)Nc1ccccc1	> 500 µM	76%	81%
–	–	O=C(NC[C@]1(O)CO[C@H](CNC(=S)Nc2ccccc2)[C@H]1O)c1ccccc1	> 500 µM	80%	73%
–	–	CC(C)S(=O)(=O)NC[C@H]1OC[C@@](O)(CNC(=O)c2ccccc2)[C@@H]1O	> 500 µM	72%	67%
–	–	Cc1ccc(S(=O)(=O)NC[C@H]2OC[C@@](O)(CNC(=O)c3ccccc3)[C@@H]2O)cc1	> 500 µM	83%	74%
57.7 µM	60.2 µM	O=C(NC[C@]1(O)CO[C@H](CN2Cc3ccccc3C2=O)[C@H]1O)c1ccccc1	> 500 µM	75%	70%
–	–	O=C(NC[C@]1(O)CO[C@H](Cn2nncc2-c2ccccc2)[C@H]1O)c1ccccc1	> 500 µM	53%	26%
–	–	O=C(NC[C@]1(O)CO[C@H](CNS(=O)(=O)c2ccc(-c3ccccc3)cc2)[C@H]1O)c1ccccc1	> 500 µM	84%	83%
1.9 µM	20.4 µM	O=C(NC[C@]1(O)CO[C@H](CNC(=O)c2ccccc2I)[C@H]1O)c1ccccc1	> 500 µM	96%	84%
31 µM	25.7 µM	O=C(NC[C@]1(O)CO[C@H](CNC(=O)c2ccccc2OC(F)F)[C@H]1O)c1ccccc1	> 500 µM	81%	78%
23.5 µM	27.8 µM	O=C(NC[C@]1(O)CO[C@H](CNS(=O)(=O)c2ccc(Cl)cc2)[C@H]1O)c1ccccc1	> 500 µM	86%	85%
9.8 µM	19.7 µM	O=C(NC[C@]1(O)CO[C@H](CNC(=O)c2ccccc2Br)[C@H]1O)c1ccccc1	> 500 µM	96%	82%
–	–	CCS(=O)(=O)NC[C@H]1OC[C@@](O)(CNC(=O)c2ccccc2)[C@@H]1O	> 500 µM	49%	47%
–	–	CS(=O)(=O)NC[C@H]1OC[C@@](O)(CNC(=O)c2ccccc2)[C@@H]1O	> 500 µM	69%	62%
–	–	O=C(NC[C@]1(O)CO[C@H](Cn2cc(-c3ccccc3)nn2)[C@H]1O)c1ccccc1	> 500 µM	46%	66%
224 µM	> 250 µM	O=C(NC[C@@H]1OC[C@@](O)(CNC(=O)c2ccccc2)[C@@H]1O)c1ccccc1	> 500 µM	48%	44%
–	–	O=C(NC[C@]1(O)CO[C@H](CNS(=O)(=O)c2ccccc2Cl)[C@H]1O)c1ccccc1	> 500 µM	65%	73%
–	–	O=C(NC[C@]1(O)CO[C@H](CNS(=O)(=O)c2ccccc2)[C@H]1O)c1ccccc1	> 500 µM	78%	69%
26.4 µM	56.7 µM	O=C(NC[C@]1(O)CO[C@H](CNC(=O)c2ccccc2OC(F)(F)F)[C@H]1O)c1ccccc1	> 500 µM	78%	69%
8.5 µM	24.3 µM	CN(C[C@H]1OC[C@@](O)(CNC(=O)c2ccccc2)[C@@H]1O)C(=O)c1ccccc1	> 500 µM	94%	90%
–	–	O=C(NC[C@]1(O)CO[C@H](CNS(=O)(=O)C(F)(F)F)[C@H]1O)c1ccccc1	> 500 µM	71%	57%
41.2 µM	45.1 µM	O=C(NC[C@]1(O)CO[C@H](CNCc2ccccc2)[C@H]1O)c1ccccc1	> 500 µM	81%	78%
97 µM	124 µM	O=C(NC[C@H]1OC[C@@](O)(CNC(=O)c2ccccc2)[C@@H]1O)c1ccccc1	> 500 µM	66%	65%

SMILES	EC50 (Staphylococcus aureus [4])	EC50 (Staphylococcus aureus [5])	MIC (Staphylococcus aureus [1])	Activity (Staphylococcus aureus [2])	Activity (Staphylococcus aureus [3])
O=C(OC[C@H]1OC(O)[C@@](O)(COC(=O)c2cc(O)c(O)c(O)c2)[C@@H]1O)c1cc(O)c(O)c(O)c1 (stereo partly drawn) [HAMAMELITANNIN]	146 µM	165 µM	> 500 µM	57%	57%
O=C(NC[C@]1(O)CO[C@H](CNC(=O)c2ccccc2Cl)[C@H]1O)c1ccccc1	0.389 µM	0.389 µM	–	–	–

— ChEMBL document CHEMBL4431338, “Design, synthesis and biological evaluation of novel hamamelitannin analogues as potentiators for vancomycin in the treatment of biofilm related Staphylococcus aureus infections” (Bioorg Med Chem, 2016)
